Reference: ChEMBL document CHEMBL1146962, “Design, synthesis, and biological evaluation of a scaffold for iGluR ligands based on the structure of (-)-dysiherbaine” (Bioorg Med Chem Lett, 2006)
Active and inactive are the calls of the source. The calls are words filed in the database; no cut-off is given here.

Legend:
Format in all cases: functional
[1] = target: T1, Glutamate receptor ionotropic, kainate (Rattus norvegicus) (UniProt P22756+Q01812+P42260+P42264+Q63273); experiment: Antagonist activity against rat KA receptor assessed by inhibition of kainate-induced membrane current at 100 uM; set-up: scale not given: the % may be the effect or the level left
In short: (§1)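 Oocytes injected with native rat cerebral cortex mRNA were used. Membrane currents induced by 100 μM kainate were recorded with the test agent present (analogs at 100 μM; CNQX reference at 1 μM). Residual current is reported as a percentage of the kainate control. N = 2-7 oocyte preparations.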

[2] = target: T2, Glutamate NMDA receptor (Rattus norvegicus) (UniProt P35439+Q00959+Q00960+Q00961+Q62645+Q8VHN2+Q9R1M7); experiment: Agonist activity at rat NMDA receptor in presence of glycine assessed by generation of membrane current at 100 uM relative to control
In short: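 Rat cortex mRNA-injected oocytes. The analog (100 μM) was applied in the presence of 100 μM glycine. The elicited current is expressed relative to a positive control of 100 μM NMDA plus 100 μM glycine.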

[3] = target: T1, Glutamate receptor ionotropic, kainate (Rattus norvegicus); experiment: Agonist activity at rat KA receptor assessed by generation of membrane current at 100 uM relative to control
[4] = target: T2, Glutamate NMDA receptor (Rattus norvegicus); experiment: Antagonist activity against rat NMDA receptor assessed by inhibition of NMDA plus glycine-induced membrane current at 100 uM
In short: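 In rat cortex mRNA-injected oocytes, analogs (100 μM) were tested against currents evoked by 100 μM NMDA plus 100 μM glycine.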

[5] = target: T1, Glutamate receptor ionotropic, kainate (Rattus norvegicus); experiment: Agonist activity at rat KA receptor assessed by generation of membrane current at 100 uM relative to control in presence of 10 uM cyclothiazide
In short: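 Oocytes were injected with rat cerebral cortex mRNA. Each analog at 100 μM was co-applied with 10 μM cyclothiazide (AMPA receptor desensitization inhibitor). Membrane current is given as a percentage of the 100 μM kainate control current, with and without cyclothiazide. N = 2-7 oocyte preparations.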

[6] = target: T1, Glutamate receptor ionotropic, kainate (Rattus norvegicus); experiment: Antagonist activity against rat KA receptor assessed by inhibition of kainate-induced membrane current at 1 uM; set-up: scale not given: the % may be the effect or the level left; in short: as §1

| Activity [1] [%] | Activity [2] | Activity [3] | Activity [4] | Activity [5] [%] | Activity [6] [%] | SMILES |
| --- | --- | --- | --- | --- | --- | --- |
| 55 | inactive | inactive | inactive | – | – | N[C@@H](C[C@]1(C(=O)O)Cc2ccccc2O1)C(=O)O |
| 95 | inactive | 6% | inactive | 13 | – | Cc1cccc2c1O[C@@](C[C@H](N)C(=O)O)(C(=O)O)C2 |
| 72 | 44% | inactive | inactive | – | – | Cc1ccc2c(c1)C[C@](C[C@H](N)C(=O)O)(C(=O)O)O2 |
| 100 | – | inactive | inactive | – | – | N[C@@H](C[C@@]1(C(=O)O)Cc2ccccc2O1)C(=O)O |
| – | – | – | – | – | 38 | N#Cc1cc2c(cc1[N+](=O)[O-])=NC(=O)C(=O)N=2 |
